In ChEMBL document CHEMBL4425122, “Discovery of 1-(1H-Pyrazolo[4,3-c]pyridin-6-yl)urea Inhibitors of Extracellular Signal-Regulated Kinase (ERK) for the Treatment of Cancers” (J Med Chem, 2016):

Assays:
[1] = target: Mitogen-activated protein kinase 1 (Mus musculus, UniProt P63085); experiment: Inhibition of mouse ERK2 preincubated for 15 mins followed by addition of IMAP peptide substrate and ATP measured after 60 mins by IMAP-FP assay
[2] = target: Mitogen-activated protein kinase 1 (Homo sapiens, UniProt P28482); experiment: Inhibition of human ERK2 preincubated for 15 mins followed by addition of IMAP peptide substrate and ATP measured after 60 mins by IMAP-FP assay
Method in brief: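 Final: 0.5 nM hERK2, 900 nM unlabeled + 80 nM labeled peptide, 30 µM ATP; 60 min, quenched with IMAP beads in binding buffer with 24 mM NaCl, read by fluorescence polarization after 60 min.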

[3] = Inhibition of ERK in human A375SM cells harboring BRAF V600E mutant assessed as inhibition of RSK phosphorylation measured after 4 hrs by mesoscale electrochemiluminescent sandwich assay; assay type: cell-based; settings: A375-SM
Method in brief: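 A375SM (BRAF V600E melanoma) cells, 10,000 per well, treated 4 h; lysed 20 min at 4 °C in Tris/NaCl/EGTA/EDTA/Triton/NaF buffer with protease and phosphatase inhibitors. Lysate captured with biotin anti-RSK1 on streptavidin MSD plate, detected with SULFO-TAG anti-pRSK (pThr359/Ser363) overnight at 4 °C; electrochemiluminescence read. IC50 from 11-point titration.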

Mitogen-activated protein kinase 1 (Homo sapiens, UniProt P28482), sequence (P28482 whole entry): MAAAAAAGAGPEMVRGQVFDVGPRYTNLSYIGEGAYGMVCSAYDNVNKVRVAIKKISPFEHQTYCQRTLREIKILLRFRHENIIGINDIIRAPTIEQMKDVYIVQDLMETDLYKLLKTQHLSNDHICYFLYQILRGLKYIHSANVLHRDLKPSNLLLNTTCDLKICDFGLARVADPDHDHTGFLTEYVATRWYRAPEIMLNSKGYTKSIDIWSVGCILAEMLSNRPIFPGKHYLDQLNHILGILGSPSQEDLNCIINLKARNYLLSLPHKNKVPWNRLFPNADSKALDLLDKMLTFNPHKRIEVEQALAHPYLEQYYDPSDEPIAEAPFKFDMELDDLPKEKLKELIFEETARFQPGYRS
Mitogen-activated protein kinase 1 (Mus musculus, UniProt P63085), sequence (P63085 whole entry): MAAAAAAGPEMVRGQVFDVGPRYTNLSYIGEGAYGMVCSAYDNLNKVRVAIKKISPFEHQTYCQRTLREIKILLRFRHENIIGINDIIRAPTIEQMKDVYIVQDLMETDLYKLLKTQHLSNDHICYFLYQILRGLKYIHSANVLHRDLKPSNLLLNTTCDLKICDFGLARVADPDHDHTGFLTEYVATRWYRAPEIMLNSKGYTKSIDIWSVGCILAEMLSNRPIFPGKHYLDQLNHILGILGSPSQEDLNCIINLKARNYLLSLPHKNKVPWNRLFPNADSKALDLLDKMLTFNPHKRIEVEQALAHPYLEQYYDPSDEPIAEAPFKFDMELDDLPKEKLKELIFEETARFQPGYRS

| IC50 [1] [nM] | IC50 [2] [nM] | IC50 [3] [nM] | Compound |
| --- | --- | --- | --- |
| > 3000 |  |  | Cc1cc(-c2n[nH]c3cc(NC(=O)OCc4ccccc4)ncc23)ccn1 |
|  | 2400 |  | Cc1cc(-c2n[nH]c3cc(NS(=O)(=O)NCc4ccccc4)ncc23)ccn1 |
|  | 0.8 | 360 | C[C@@H](NC(=O)Nc1cc2[nH]nc(-c3ccc(F)cc3)c2cn1)c1ccccc1 |
|  | 0.9 | 300 | COc1cc(-c2n[nH]c3cc(NC(=O)N[C@H](C)c4ccccc4)ncc23)ccn1 |
| 420 |  |  | Cc1cc(-c2n[nH]c3cc(NC(=O)CCc4ccccc4)ncc23)ccn1 |
|  | 0.9 | 810 | Cc1cc(-c2n[nH]c3cc(NC(=O)N[C@H](C)c4ccccc4)ncc23)cnn1 |
